One test concerns P388. The test can be described thus: Cytotoxicity against mouse P388 cells. It counts as functional, cell-based. In a few lines:
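P-388 mouse lymphocytic leukemia cells provided by an academic lab; in vitro cytotoxicity by a previously described procedure; result given as ED50 in µg/mL, with ED50 ≤ 4.0 µg/mL taken as significant for pure compounds.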

For a further test, the system named is HT-29. The test can be described thus: Cytotoxicity against human HT29 cells. The conditions noted are these: read-out: ED50 (the source's name). The test is classed as functional. In a few lines: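 HT-29 human colon adenocarcinoma cells from ATCC; in vitro cytotoxicity by a previously described procedure; result given as ED50 in µg/mL, with ED50 ≤ 4.0 µg/mL taken as significant for pure compounds.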

From ChEMBL document CHEMBL1157227, “Cytotoxic pregnane steroids from the formosan soft coral Stereonephthya crystalliana” (J Nat Prod, 2006) come the findings set out here.

The term IC50 denotes the concentration that inhibits the measured activity by half. A higher IC50 goes with weaker potency.

In brackets after ≈: the same amount, converted by molar mass.

Molecule `C=C[C@H]1CC[C@H]2[C@@H]3CC[C@H]4C[C@@H](O)CC[C@]4(CO)[C@H]3CC[C@]12C` [STEREONSTEROID A] gave an IC50 with P388 of 3.5 µg/mL (≈ 11 µM). For the same molecule, the EC50 in the test with HT-29 came to 7.5 µg/mL (≈ 23.5 µM).

Molecule `C=C[C@H]1CC[C@H]2[C@@H]3CC[C@H]4C[C@@H](O[C@@H]5O[C@@H](C)[C@@H](OC(C)=O)[C@@H](O)[C@@H]5O)CC[C@]4(C=O)[C@H]3CC[C@]12C` [STEREONSTEROID E] had an IC50 in the test on P388 of 3.8 µg/mL (≈ 7.53 µM). In addition, the EC50 in the test on HT-29 stood at 9.3 µg/mL (≈ 18.4 µM).

In the test with P388, `C=C[C@H]1CC[C@H]2[C@@H]3CC[C@H]4C[C@@H](O[C@@H]5O[C@@H](C)[C@@H](OC(C)=O)[C@@H](O)[C@@H]5O)CC[C@]4(C)[C@H]3CC[C@]12C` [STEREONSTEROID F] gave a half-maximal inhibitory concentration (IC50) of 9.4 µg/mL (≈ 19.2 µM). Besides, in the test with HT-29, the EC50 was determined as 10.8 µg/mL (≈ 22 µM).

In the case of `C=C[C@H]1CC[C@H]2[C@@H]3CC[C@H]4C[C@@H](OC(C)=O)CC[C@]4(C=O)[C@H]3CC[C@]12C` [STEREONSTEROID B], inhibition in the test with P388 was half-maximal at 1.6 µg/mL (≈ 4.46 µM) (IC50). Besides, the EC50 in the test with HT-29 was found to be 1.7 µg/mL (≈ 4.74 µM).

For `C=C[C@H]1CC[C@H]2[C@@H]3CC[C@H]4C[C@@H](O[C@@H]5OC[C@@H](O)[C@H](O)[C@H]5O)CC[C@]4(C)[C@H]3CC[C@]12C` [STEREONSTEROID I], the IC50 with P388 was found to be 5.9 µg/mL (≈ 13.6 µM). In addition, in the test on HT-29, the EC50 turned out to be 7.7 µg/mL (≈ 17.7 µM).

`C=C[C@H]1CC[C@H]2[C@@H]3CC[C@H]4C[C@@H](O[C@@H]5O[C@@H](C)[C@@H](OC(C)=O)[C@@H](O)[C@@H]5O)CC[C@]4(COC(C)=O)[C@H]3CC[C@]12C` [STEREONSTEROID D] displayed an IC50 in the test with P388 of 4.9 µg/mL (≈ 8.93 µM). Besides, the EC50 with HT-29 turned out to be 5.2 µg/mL (≈ 9.48 µM).

For `C=CC1CCC2C3CCC4CC(OC5OC(C)C(O)C(OC(C)=O)C5O)CCC4(C)C3CCC12C` (stereo not drawn), in the test with P388, inhibition was half-maximal at 13.3 µg/mL (≈ 27.1 µM) (IC50). Also, the EC50 in the test on HT-29 came out at 6.2 µg/mL (≈ 12.6 µM).

Take `C=C[C@H]1CC[C@H]2[C@@H]3CC=C4C[C@@H](O[C@@H]5O[C@@H](C)[C@@H](O)[C@@H](OC(C)=O)[C@@H]5O)CC[C@]4(C)[C@H]3CC[C@]12C` [STEREONSTEROID H]: the IC50 in the test with P388 is 5.4 µg/mL (≈ 11.1 µM). Also, the EC50 with HT-29 is 5.3 µg/mL (≈ 10.8 µM).

`C=C[C@H]1CC[C@H]2[C@@H]3CC[C@H]4C[C@@H](O[C@@H]5O[C@@H](C)[C@@H](OC(C)=O)[C@@H](O)[C@@H]5O)CC[C@]4(CO)[C@H]3CC[C@]12C` [STEREONSTEROID C]: it took 3.1 µg/mL (≈ 6.12 µM) to reach half-maximal inhibition with P388 (IC50). Also, the EC50 in the test with HT-29 came out at 2.7 µg/mL (≈ 5.33 µM).
